# m5-HT2A agonist = activates the mouse 5-HT2A serotonin receptor; P35363; 360,000 compounds, 0.66% hits; activation, % at 7.6 µM; CHO-K1 mHTR2A beta-arrestin complementation, luminescence; percent of 30 µM serotonin response;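 active = activation above a run cutoff, the mean activation of all tested compounds plus 3 SD, cut at about 14% in these data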;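 also: 0% = plate median of compound wells and 100% = 30 µM serotonin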
# Target sequence (P35363 whole entry, looked up): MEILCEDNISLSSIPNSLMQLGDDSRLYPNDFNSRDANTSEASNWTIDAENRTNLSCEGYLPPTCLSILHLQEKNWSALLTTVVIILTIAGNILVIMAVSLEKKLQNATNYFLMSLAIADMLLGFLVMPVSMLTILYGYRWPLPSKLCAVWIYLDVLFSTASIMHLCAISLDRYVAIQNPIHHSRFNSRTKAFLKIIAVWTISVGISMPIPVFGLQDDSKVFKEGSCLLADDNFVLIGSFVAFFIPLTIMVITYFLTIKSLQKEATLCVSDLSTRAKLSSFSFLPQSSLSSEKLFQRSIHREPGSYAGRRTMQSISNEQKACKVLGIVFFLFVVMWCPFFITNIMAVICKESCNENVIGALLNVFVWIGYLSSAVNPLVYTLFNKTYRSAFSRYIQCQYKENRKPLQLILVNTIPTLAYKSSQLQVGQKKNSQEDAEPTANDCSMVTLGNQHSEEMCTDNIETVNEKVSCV
# AI-2 QS modul = modulates the Vibrio harveyi AI-2 quorum sensing system; Vibrio harveyi JMH597 AI-2 luminescence/OD600 ratio, 9 h; active compounds read low; strain lacks LuxN and CqsS sensors; 0 = neutral-control median; activity change, % at 7.5 µM; AID 2094; 300,000 compounds, 0.4% hits; in the data active = activity change below about -75%, passing the limit was not always enough;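 also: luminescence divided by OD600 gain over 9 h not by final OD600 alone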
# MsrA act = activators of bovine methionine sulfoxide reductase A; AID 602163; 360,000 compounds, 0.3% hits; activation, % at 10.6 µM; purified bovine MsrA, absorbance read-out; in the data active = activation above about 7.5%;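 also: 0% = vehicle and 100% = reference activator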
# MsrA inh = inhibits bovine methionine sulfoxide reductase A. purified bovine MsrA, absorbance read-out. 360,000 compounds, 0.75% hits. inhibition, % at 15.5 µM; in the data active = inhibition above about 4.5%;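 also: 0% = vehicle wells with enzyme and 100% = reference inhibitor wells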
# TbMetRS inhib = blocks T. brucei methionyl-tRNA synthetase activity; purified T. brucei MetRS, ATP depletion, Kinase-Glo luminescence; inhibition, % at 11.9 µM; 360,000 compounds, 0.4% hits;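 active = inhibition above a per-plate cutoff of the control wells' mean inhibition plus 3 SD, cut at about 5.5% in these data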;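 also: 0% = DMSO wells median and 100% = median of wells with control inhibitor compound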
#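 assay system = parasite MetRS enzyme | timing = 15 min preincubation, 2 h reaction, all 25 °C | evaluation = percent inhibition relative to median high and low control wells | medium = HEPES buffer containing pyrophosphatase, BSA, spermine, DTT | compound = single dose, 11.9 µM final nominal, 0.9% final DMSO | detection = Kinase-Glo luminescence, ATP depletion format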
# AHR act = human AHR activation; activation, % at 5 µM; AID 2796; 320,000 compounds, 2.5% hits; P35869; AHR-responsive luciferase reporter cells, luminescence; in the data active = activation above about 47%;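 also: 0% = vehicle wells and 100% = reference agonist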
# OPRM1 ag = OPRM1 agonism in mouse HTR2A counterscreen; shares compounds with m5-HT2A agonist; U2OS OPRM1 beta-arrestin PathHunter, luminescence; DMSO 0%, DAMGO 9.3 µM 100%; activation, % at 9.3 µM; 2,300 compounds, 5.3% hits;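 active = mean activation above the mean of DMSO-only wells plus 3 SD, cut at about 0.5% in these data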
# m5-HT2A ag conf = mouse HTR2A agonism confirmed | AID 624381 | activation, % at 7.6 µM | shares compounds with m5-HT2A agonist | CHO-K1 PathHunter beta-arrestin recruitment, luminescence; DMSO 0%, 30 µM serotonin 100% | 2,300 compounds, 19% hits;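 active = mean activation across triplicates above the hit threshold derived in the original primary screen, cut at about 15% in these data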
# * marks the source's active call; other numbers are inactive results; · = no result shown. Shown are actives, neighbours in structure and some others; about 4.4% of the full set was active somewhere.
SMILES,m5-HT2A agonist,AI-2 QS modul,MsrA act,MsrA inh,TbMetRS inhib,AHR act,OPRM1 ag,m5-HT2A ag conf
O=C(Nc1cccc2ccccc12)OCc1ccccc1,-7,·,-1,0,0,·,·,·
CC(CCc1ccccc1)NC(=O)CNC(=O)N1CC(=O)Nc2ccccc21 (centres undefined),15*,19,-7,0,-1,0,-1,0
CS(=O)(=O)c1ccc(S(=O)(=O)NCC2CCN(C(=O)C(=O)c3cc4ccccc4o3)CC2)cc1,·,·,·,0,·,·,·,·
CCc1ccc(NC(=O)C(C)OC(=O)Cn2[nH]c(=O)c3ccccc3c2=O)cc1 (centres undefined),1,·,-4,1,0,·,·,·
CCC1Oc2ccccc2N(CC(=O)NC2CCCC2)C1=O (centres undefined),12,-3,-2,0,-1,-1,·,·
CCCS(=O)(=O)c1ccc(COC(=O)c2ccc(NC(C)=O)cc2)cc1,-2,-38,-1,0,1,4,·,·
CCC(CC)C(=O)NCCc1cc2ccc(C)cc2[nH]c1=O,21*,32,-5,0,0,10,0,-5
Cc1ccc(-c2csc(NC(=O)CSc3ncn(-c4ccccc4)n3)n2)cc1,0,19,-1,0,0,17,·,·
Cc1csc2c(N3CCN(C(=S)Nc4ccc(C(F)(F)F)cc4)CC3)ncnc12,32*,9,-10,3,2,-5,-1,8
CC(=O)Nc1ccc(CN2CCN(CC(C)C)C(CCO)C2)cc1 (centres undefined),14*,-24,0,0,0,0,-1,-4
O=C(N/N=C/c1cc(Br)cc([N+](=O)[O-])c1O)c1ccc(NC(=O)c2ccc(F)cc2)cc1,6,95,-2,-1,1,7,·,·
O=C(CN(C(=O)CCC(=O)Nc1nccs1)c1ccccc1F)NCc1ccc(F)cc1,0,11,-5,0,-1,1,·,·
OC(COCc1cccs1)CN1CCN(c2ccccn2)CC1 (centres undefined),20*,3,-3,1,0,0,-1,80*
CN(C)c1ccc(-c2ccnc3c2CC(C)(C(=O)Nc2cccc(Oc4ccccc4)c2)O3)cc1 (centres undefined),-5,·,-1,-2,0,·,·,·
COc1ccc(NC(=O)CCNS(=O)(=O)c2ccc3[nH]c(=O)oc3c2)cc1Cl,22*,27,-1,0,1,-1,0,3
CN(C)c1ccc(O)c2c1CC1CC3[C@@H](N(C)C)C(=O)C(C(N)=O)C(=O)[C@]3(O)C(=O)C1C2=O (some centres undefined),67*,·,-2,4,0,10,0,153*
CCCCC(=O)N(C)c1c(CC)nc2c(OCCOc3ccccc3)cccn12,25*,·,-8,1,0,·,-1,-2
Cc1c(C(=O)Nc2ccc(C(=O)Nc3ccccc3)cc2)cccc1[N+](=O)[O-],-2,15,-3,-2,-1,-1,·,·
COc1ccc2oc(C(=O)Nc3nc4ccccc4[nH]3)c(C)c2c1,149*,13,-3,1,-1,6,0,56*
O=c1[nH]nc(Cc2ncc(C(F)(F)F)cc2Cl)c2ccccc12,4,5,-4,-1,-1,2,·,·
CCCCCC(O)(c1ccc(OCC)cc1)C(CN1CCOCC1)c1ccccc1 (centres undefined),-10,6,0,0,-1,2,·,·
Nc1ccc(C(=O)N/N=C\C=C\c2ccc([N+](=O)[O-])cc2)cc1,17*,21,-18,4,-1,1,0,4
CCOc1ccc(-n2c(=S)sc3c(=O)[nH]c(SCC(=O)C(C)(C)C)nc32)cc1,17*,30,-4,0,-1,5,-1,0
O=C(Nc1ccc(-c2csc(Nc3ccc(Cl)cc3)n2)cc1)c1ccccc1,-1,·,-5,1,0,34,·,·
CCCCN1C(=O)C(CC(=O)NCc2ccco2)CC(C(=O)N2CCCCCC2)=C1C (centres undefined),4,·,-2,-1,0,·,·,·
SMILES,m5-HT2A agonist,AI-2 QS modul,MsrA act,MsrA inh,TbMetRS inhib,AHR act,OPRM1 ag,m5-HT2A ag conf
CCCCCC(=O)N1C[C@H](n2cc(-c3ccc(F)cc3)nn2)[C@@H](O)C[C@@H]1c1ccc(C)cc1,23*,·,4,0,-1,·,0,0
CCc1ccc(C(=O)C(C)OC(=O)Cn2cnc3c2c(=O)n(C)c(=O)n3C)cc1 (centres undefined),17*,4,-6,1,-1,1,-1,-2
CCn1ccnc1C(O)c1ccccc1OC (centres undefined),1,6,-2,1,0,0,·,·
CCCCCCSc1cc(C)nc2ncnn12,21*,16,-1,2,2,6,0,4
COc1cccc2c1Oc1ncccc1N(C(=O)CCC(=O)NCc1ccccc1Cl)C2,17*,8,-3,0,-1,0,0,1
COc1cc(C(C(=O)NC(C)(C)C)N(Cc2ccccc2)C(=O)c2cnccn2)cc(OC)c1OC (centres undefined),1,4,-2,-1,0,-5,·,·
CCNC(=O)C1(C)CCCN(Cc2csc(-c3ccccc3)n2)C1 (centres undefined),-2,·,-3,-1,0,·,·,·
Cc1csc(NC(=O)CSc2ncn(-c3ccccc3)n2)n1,21*,5,-3,0,0,16,0,0
COc1cccc2c1cc1c(=O)n(CC(=O)N3CCC(C)CC3)nc(C)n12,17*,24,-2,0,0,18,0,57*
COc1ccc(CN(C)CC(=O)Nc2cc3oc4ccccc4c3cc2OC)c(OC)c1,-4,19,-4,0,0,26,·,·
N/C(=N\OC(=O)c1ccccc1Cl)c1cccc([N+](=O)[O-])c1,15*,7,-6,-2,-1,17,0,-6
O=C(/C=C(\Nc1ccc(F)cc1)c1ccccc1)c1ccccc1,·,·,·,1,·,·,·,·
COC(=O)[C@H]1C[C@@]2(O)CN(S(=O)(=O)c3ccc(C)cc3)C[C@@]2(OC(=O)NCc2ccccc2F)C[C@H]1C(=O)OC,19*,·,-7,0,0,·,0,-2
CCn1c(SCC(=O)NC2CC2)nnc1-c1cccc(OC)c1,5,-2,-8,-1,0,-2,·,·
COc1cc(C)nc(NS(=O)(=O)c2ccccc2Cl)n1,31*,29,0,-1,1,10,0,-1

# Source: PubChem (several laboratories)
